GPR7 antagonist – GPR7 receptor antagonists, primary screen, cell-based, fluorescence, single concentration | inhibition, % at 4.4 µM | GPR7-expressing cells, fluorescence antagonist assay | Neuropeptides B/W receptor type 1 (Homo sapiens), P48145 | 290,000 tested, 1.1% active | AID 1861, 2009; in the data active means inhibition above about 16%, passing the limit was not always enough;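 further: cells stimulated with the agonist NPW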
Target sequence (P48145 whole entry, looked up): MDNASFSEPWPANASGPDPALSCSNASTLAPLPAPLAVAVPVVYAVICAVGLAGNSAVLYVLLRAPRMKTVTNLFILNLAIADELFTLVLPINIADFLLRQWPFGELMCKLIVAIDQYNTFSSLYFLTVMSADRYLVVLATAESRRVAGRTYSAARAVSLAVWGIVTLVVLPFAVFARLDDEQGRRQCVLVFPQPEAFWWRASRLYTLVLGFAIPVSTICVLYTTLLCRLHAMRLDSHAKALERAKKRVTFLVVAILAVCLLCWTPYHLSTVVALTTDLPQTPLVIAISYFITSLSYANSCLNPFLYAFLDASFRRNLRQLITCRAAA
OX1R antag-1 – antagonists of human orexin 1 receptor (OX1R) | Orexin/Hypocretin receptor type 1 (Homo sapiens), O43613 | OX1R-expressing cells, FRET antagonist read-out | inhibition, % at 6.6 µM | 330,000 tested, 1.8% active; in the data active means inhibition mostly above about 38%, no sharp cut-off; inactive means mostly below about 40%
Target sequence (O43613 whole entry, looked up): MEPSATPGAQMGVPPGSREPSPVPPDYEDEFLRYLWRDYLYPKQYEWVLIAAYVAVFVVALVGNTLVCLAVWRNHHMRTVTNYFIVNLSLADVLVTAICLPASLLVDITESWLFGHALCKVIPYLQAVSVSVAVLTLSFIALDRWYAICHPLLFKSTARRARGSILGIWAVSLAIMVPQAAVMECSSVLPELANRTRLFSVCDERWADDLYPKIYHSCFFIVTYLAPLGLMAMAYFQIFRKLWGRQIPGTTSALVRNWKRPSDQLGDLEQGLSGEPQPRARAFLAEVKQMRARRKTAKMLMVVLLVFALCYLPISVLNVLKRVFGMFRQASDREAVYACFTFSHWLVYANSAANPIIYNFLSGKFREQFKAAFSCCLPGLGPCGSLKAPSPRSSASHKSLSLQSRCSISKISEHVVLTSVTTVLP
OX1R antag-2 – OX1R (HCRTR1) antagonists, primary screen, fluorescence, CHO/OX1R cells, Fluo-8 calcium, orexin A. Orexin/Hypocretin receptor type 1 (Homo sapiens), O43613. 330,000 tested, 0.43% active. Fluo-8 calcium fluorescence. AID 434989, 2010. inhibition, % at 5 µM;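 active means inhibition above its plate's threshold, mean inhibition of all tested compounds on the plate plus 3 SD, cut at about 37% in these data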
TAAR1 antagonist – human TAAR1 antagonists, primary screen, Fluo-8 calcium fluorescence, CHO RD-HGA16 cells; 360,000 tested, 1.5% active; antagonist; AID 624466, 2012; Trace amine-associated receptor 1 (Homo sapiens), Q96RJ0; inhibition, % at 3 µM;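 active means inhibition above a per-plate cutoff, the mean inhibition of test compounds on that plate plus 3 SD, cut at about 49% in these data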
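Test system: hTAAR1-expressing CHO RD-HGA16 cells, Gα16-coupled; Probe or stimulus: EC80 β-phenethylamine stimulus; Compound dosing: single nominal final test compound concentration of 3 µM; Timing: 140 s kinetic read after compound, 140 s after agonist; Signal: Fluo-8 calcium-sensitive fluorescence; Measure: % inhibition of agonist calcium response; Controls: DMSO and EC80 PEA controls.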
CHO parental Ca – ATP-evoked calcium signal inhibitors, parental CHO, primary screen, counter-screen for OX1R antagonist project, cell-based, fluorescence, Fluo-8 calcium dye; inhibition, % at 5.6 µM; parental CHO-K1, ATP-induced calcium, Fluo-8 fluorescence; 330,000 tested, 0.63% active;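 active means inhibition above that plate's mean sample inhibition plus 3 SD, cut at about 26% in these data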
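test system = CHO parental line | reagent = ATP stimulus | measured by = intracellular calcium via Fluo-8 no-wash fluorescent dye | control set = ATP and no-ATP DMSO wells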
TAAR1 agonist – human TAAR1 agonists, primary screen, Fluo-8 calcium fluorescence, CHO RD-HGA16 cells; Trace amine-associated receptor 1 (Homo sapiens), Q96RJ0; activation, % at 3 µM; vehicle wells 0%, saturating PEA agonist 100%; 360,000 tested, 0.99% active;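 active means activation above the mean activation of all test compounds in the run plus 3 SD, cut at about 38% in these data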
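Test system: RD-HGA16 (CHO) cells co-expressing Gα16 and hTAAR1 | Doses: Single dose, 3 µM | Schedule: 17-24 h seeding, 75 min 37 °C dye, 30 min RT | Evaluation: % activation from peak over basal fluorescence ratio, DMSO-to-PEA scaled | Technique: Kinetic Fluo-8 calcium fluorescence | Benchmarks: Low control DMSO, high control PEA (EC100)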
GPR7 antag conf – GPR7 receptor antagonists, confirmation, cell-based, fluorescence, single concentration; GPR7-expressing cells, calcium fluorescence antagonist mode; 2,400 tested, 52% active; shares compounds with GPR7 antagonist; inhibition, % at 4.4 µM; in the data active means inhibition above about 24%;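 further: stimulated with the GPR7 agonist NPW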
MCHR1 antagonist – MCHR1 antagonists in cells, counter-screen for GPR7 antagonist project, cell-based, fluorescence, human | shares compounds with GPR7 antagonist | 2,400 tested, 62% active | inhibition, % at 4.4 µM | AID 2148, 2009 | MCHR1-expressing cells, fluorescence antagonist assay; in the data active means inhibition above about 22%
TAAR1 ag confirm – human TAAR1 agonists, retest of hits, confirmation, Fluo-8 calcium fluorescence, CHO RD-HGA16 cells; 2,400 tested, 82% active; shares compounds with TAAR1 agonist; activation, % at 3 µM; scaled: DMSO 0%, maximal phenethylamine 100%;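 active means activation above a cutoff set at the run's mean compound activation plus 3 SD, cut at about 39% in these data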
Ga16 nonsel ag – nonselective calcium mobilization agonists, CHO-Ga16 cells, counter-screen for hTAAR1 agonist project, cell-based, fluorescence, CHO-Ga16 parental line; 2,400 tested, 50% active; shares compounds with TAAR1 agonist; activation, % at 3 µM; AID 651787, 2012; Fluo-8 calcium fluorescence; normalized to maximal ATP response, DMSO zero;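 active means activation above the run cutoff, the mean activation over all tested wells plus 3 SD, cut at about 12% in these data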
TAAR1 desensitize – TAAR1 desensitization by agonist hits, confirmation, counter-screen for TAAR1 agonist project, cell-based, fluorescence, tachyphylaxis | shares compounds with TAAR1 agonist | CHO RD-HGA16 hTAAR1, Fluo-8 calcium, beta-PEA response inhibition | inhibition, % at 3 µM | AID 651951, 2012 | 2,400 tested, 46% active;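 active means inhibition above the run cutoff, the mean inhibition of all test compounds plus 3 SD, cut at about 49% in these data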;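 further: beta-PEA stimulus applied at its EC80; loss of beta-PEA calcium signal after compound pretreatment read as receptor desensitization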
Ga16 antag count – inhibition of ATP-evoked calcium response in CHO-Ga16 cells, counter-screen for TAAR1 agonist project, cell-based, fluorescence. shares compounds with TAAR1 agonist. CHO-Ga16 ATP-induced calcium, Fluo-8 fluorescence. inhibition, % at 3 µM. 2,400 tested, 39% active. AID 651952, 2012;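 active means inhibition above the plate's mean compound inhibition plus 3 SD, computed per plate, cut at about 22% in these data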
Each line names hits and unclear results; the compound was inactive in the other large screens (follow-up assays come after a bar, where shown). The list is not random: actives were taken first. Their share in the collection is about 4.6%.

O=C(c1[nH]c(C(F)(F)F)nc1-c1ccccc1)N1CCN(c2ccc(C(F)(F)F)cn2)CC1	none (no result: GPR7 antagonist, OX1R antag-1, OX1R antag-2, CHO parental Ca)
O=C1/C(=C\c2cc(Cl)c(O)c(Cl)c2)SC(=S)N1Cc1ccccc1	GPR7 antagonist 60, TAAR1 antagonist 97, TAAR1 agonist 111 (no result: OX1R antag-1, OX1R antag-2, CHO parental Ca) | GPR7 antag conf 100 | MCHR1 antagonist 111 | TAAR1 ag confirm 188 | Ga16 nonsel ag 258 | TAAR1 desensitize 107 | Ga16 antag count 106
COc1ccc(NC(=O)c2cc(-c3ccncc3)nc3ccccc23)c(OC)c1	none (no result: GPR7 antagonist)
O=C(Nc1cccc2c1CCCC2)c1ccccc1Cl	none
O=C(Nc1ccnn1C1CCN(Cc2cc3ccccc3[nH]2)CC1)C1CCOC1 (stereo not drawn)	GPR7 antagonist 82, TAAR1 antagonist 83, TAAR1 agonist 58 | GPR7 antag conf 53 | MCHR1 antagonist 74 | TAAR1 ag confirm inactive | Ga16 nonsel ag 23 | TAAR1 desensitize 63 | Ga16 antag count 66
O=C(CCl)N1CCN(S(=O)(=O)c2ccc3c(c2)CCC3)CC1	none (no result: GPR7 antagonist)
CC1(c2ccc(OC(F)F)cc2)NC(=O)N(CC(=O)Nc2ccccc2)C1=O (stereo not drawn)	GPR7 antagonist 89, OX1R antag-2 52, TAAR1 antagonist 99, CHO parental Ca 49, TAAR1 agonist 148 | GPR7 antag conf 85 | MCHR1 antagonist 84 | TAAR1 ag confirm 139 | Ga16 nonsel ag 92 | TAAR1 desensitize 101 | Ga16 antag count 73
O=C(Nc1cccc(S(=O)(=O)NC2=NCCC2)c1)C1CC(=O)N(c2ccc3c(c2)OCCO3)C1 (stereo not drawn)	none
Cc1ccccc1OCc1n(CC(=O)OC2CC(C)CCC2C(C)C)c2ccccc2[n+]1C (stereo not drawn)	GPR7 antagonist 42, OX1R antag-2 46, CHO parental Ca 33, TAAR1 agonist 47 | GPR7 antag conf 61 | MCHR1 antagonist 92 | TAAR1 ag confirm 87 | Ga16 nonsel ag 23 | TAAR1 desensitize 87 | Ga16 antag count 48
O=S(=O)(c1cc(Cl)c(Cl)cc1Cl)N1CCN2CCCC2C1 (stereo not drawn)	none
COc1ccc(CNCCC(c2ccccc2)c2ccc3c(c2)OCO3)cc1 (stereo not drawn)	GPR7 antagonist 41, TAAR1 agonist 60 | GPR7 antag conf 46 | MCHR1 antagonist 64 | TAAR1 ag confirm 58 | Ga16 nonsel ag 30 | TAAR1 desensitize 62 | Ga16 antag count 37
Nc1c(C(=O)NCc2ccc3c(c2)OCO3)nnn1Cc1ccc(Br)cc1	GPR7 antagonist 24, TAAR1 agonist 65 | GPR7 antag conf 27 | MCHR1 antagonist inactive | TAAR1 ag confirm 102 | Ga16 nonsel ag 46 | TAAR1 desensitize 76 | Ga16 antag count 38
CC(=O)Nc1ccc(/C=N/N2C(=O)NC(C)(c3ccc(OC(F)F)cc3)C2=O)cc1 (stereo not drawn)	GPR7 antagonist 39, OX1R antag-2 53, TAAR1 antagonist 97, CHO parental Ca 36, TAAR1 agonist 140 | GPR7 antag conf 98 | MCHR1 antagonist 99 | TAAR1 ag confirm 138 | Ga16 nonsel ag 105 | TAAR1 desensitize 104 | Ga16 antag count 93
C=CCn1c(O)c(C2=c3ccccc3=NC2=O)c2ccccc21	GPR7 antagonist 38, TAAR1 agonist 64 | GPR7 antag conf 46 | MCHR1 antagonist 86 | TAAR1 ag confirm 63 | Ga16 nonsel ag 38 | TAAR1 desensitize 68 | Ga16 antag count 52
NC(=O)CC(NC(=O)Cc1ccc(Cl)cc1)c1ccc(NCCc2ccccc2F)c([N+](=O)[O-])c1 (stereo not drawn)	none (no result: GPR7 antagonist, TAAR1 antagonist, TAAR1 agonist) | Ga16 nonsel ag inactive | Ga16 antag count inactive
CSc1ccccc1OCc1cc(C(=O)NCc2ccc(C)s2)no1	none
COc1ccccc1Cn1c(CCCO)nc2ccccc21	none | GPR7 antag conf inactive | MCHR1 antagonist inactive
COc1ccccc1NC(=O)Cc1csc(NC(=O)c2ccccc2)n1	none
CC(=O)Nc1cccc(C(=O)/C=C/c2ccc(N(C)C)cc2)c1	GPR7 antagonist 29, OX1R antag-2 100, TAAR1 antagonist 58, CHO parental Ca 82, TAAR1 agonist 127 | GPR7 antag conf 60 | MCHR1 antagonist 62 | TAAR1 ag confirm 81 | Ga16 nonsel ag 96 | TAAR1 desensitize 71 | Ga16 antag count 75
CCOc1ccc(CCNC(=O)Cn2ccc3ccccc3c2=O)cc1OCC	none
CC1=NN(C(=O)Cc2ccccc2)C(O)(c2cccnc2)C1 (stereo not drawn)	none
CC1(c2ccc(OC(F)F)cc2)NC(=O)N(CC(=O)Nc2ccc3c(c2)OCO3)C1=O (stereo not drawn)	GPR7 antagonist 78, TAAR1 antagonist 51, CHO parental Ca 40, TAAR1 agonist 110 | GPR7 antag conf 83 | MCHR1 antagonist 82 | TAAR1 ag confirm 107 | Ga16 nonsel ag 73 | TAAR1 desensitize 87 | Ga16 antag count 62

Screens as filed in PubChem.
